For orientation: inhibition means the drop in the measured response relative to a control, in per cent.

The values below come from PubChem BioAssay.

Assay [1] can be described thus: inhibitors of TNFa-induced NFkB p65 translocation, primary screen, imaging, HUVEC, MLSMR starter and 10KST1 sets (AID 438;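 active = inhibition above 20% together with a positive visual image hit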;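 also: compound added about 3h40 before a 20 min TNFalpha stimulation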;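 as to inhibition: signal is the nuclear over cytoplasmic p65 intensity ratio per well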). Particulars: HUVEC TNFa-induced p65 nuclear translocation; cell count: measured here: nuclei count (cytotoxicity indicator), at 2.08 µM; inhibition: at 2 µM, stronger effect = higher value, 0% TNFa-plus-vehicle, 100% no-TNFa wells.
A short description of assay [2]: inhibitors of mutant huntingtin aggregation, primary screen, imaging, exon1htt(103Q)mCFP cells, high-content imaging (AID 483).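 Also: compound exposure lasted 3 days before fixation.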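 As to nuclei count: percent of the per-plate median nuclei count of sample wells.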 Particulars: exon1htt(103Q)mCFP cell line, aggregate imaging, at 2 µM; inhibition of aggregation: stronger effect = higher value; nuclei count: measured here: cell count, toxicity.
A short description of assay [3]: inhibitors of E-selectin induction by TNFa, primary screen, imaging, HUVEC, immunofluorescence, MLSMR starter and 10KST1 sets (AID 487;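 active = visually confirmed hit in the image check and inhibition above 20%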;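 as to inhibition: signal is fraction of cell area covered by stained E-selectin grains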;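 as to nuclei count: 100% = median nuclei count of all wells on the same plate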). The conditions noted are these: HUVEC TNFalpha-induced E-selectin immunofluorescence imaging, at 2 µM; inhibition: stronger effect = higher value; nuclei count: measured here: cell number, toxicity.
Assay [4] concerns the target Voltage-gated potassium channel subunit beta-2 (Rattus norvegicus) (UniProt P62483). Briefly: KvBeta enzyme negative modulators, primary screen, biochemical, NADPH fluorescence (AID 622;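 active = fluorescence slope higher than the sample average by over 3 SD, cut at about -0.22 in these data, passing the limit was not always enough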;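 also: slope of raw intensity against log time taken from 70 to 1610 s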). Particulars: recombinant KvBeta, 4-cyanobenzaldehyde reduction, at 10 µM, stronger effect = higher value.
Assay [5] has the same target. The assay can be described thus: KvBeta positive modulators, primary screen, biochemical, NADPH fluorescence (AID 623;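 active = NADPH fluorescence slope more negative than the mean of all samples by about 3 SD, 99.7% confidence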;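 also: fluorescence intensity change per second fitted from 20 to 320 s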). The conditions noted are these: Recombinant KvBeta, NADPH fluorescence decrease slope, 10 min; at 10 µM; stronger effect = lower value.
Assay [6] deals with Muscarinic acetylcholine receptor M4 (Homo sapiens) (UniProt P08173). Briefly: compounds altering M4/GIRK thallium flux, either direction, primary screen, M4 allosteric agonist project, cell-based, HEK293 M4/GIRK, BTC-AM (AID 625;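 active = fluorescence slope after compound addition differing from the mean of all tested samples at 99.7% confidence, mostly higher but some lower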;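 also: thallium influx through GIRK channels coupled to M4 in HEK293 cells with BTC-AM dye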). The conditions noted are these: at 10 µM, actives lie on both sides. In outline:
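Material – HEK293 cells with M4 receptor and GIRK channels · Buffer or medium – pH 7.3 thallium assay buffer · Doses – one dose, 10 µM final · Timing – cells overnight at 37 °C, BTC-AM loading 1 h, reads 2 min total · Measured by – kinetic fluorescence with BTC-AM dye · Controls – carbachol and DMSO controls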

The nature of assay [7]: inhibitors of Sendai virus-induced IRF3 signaling, primary screen, TLR/RLR signaling modifier project, cell-based, Sendai virus stimulus, luciferase, 10K MLSCN set (AID 602276;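 active = inhibition at or above 50% at 10 µM; inactive = inhibition below 50%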;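 also: firefly luciferase from ISG56 promoter only with Renilla not read in this screen; 0% = Sendai virus plus DMSO and 100% = medium plus DMSO without virus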). Particulars: HEK293 RL24 IRF3 luciferase reporter, at 10 µM, stronger effect = higher value. On the technique in general: Reporter assays use an easily measured gene product as a stand-in for the process of interest.

The nature of assay [8]: inhibitors of poly I:C-induced TLR3 signaling, primary screen, cell-based, poly I:C stimulus, luciferase, 10K MLSCN set (AID 602277;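 active = inhibition of the reporter signal at or above 50%; inactive = inhibition below 50%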). Particulars: HEK293-TLR3 RL24 IRF3 luciferase reporter, at 10 µM, stronger effect = higher value.

Calls of active or inactive are those of the source.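 The calls were made as follows, unless noted: active = visual image review flags a hit and inhibition of aggregation exceeds 20%; inconclusive = visual hit but inhibition at or below 20%; inactive = no hit on visual image review.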

Sequence of Voltage-gated potassium channel subunit beta-2 (Rattus norvegicus) (P62483 whole entry, looked up): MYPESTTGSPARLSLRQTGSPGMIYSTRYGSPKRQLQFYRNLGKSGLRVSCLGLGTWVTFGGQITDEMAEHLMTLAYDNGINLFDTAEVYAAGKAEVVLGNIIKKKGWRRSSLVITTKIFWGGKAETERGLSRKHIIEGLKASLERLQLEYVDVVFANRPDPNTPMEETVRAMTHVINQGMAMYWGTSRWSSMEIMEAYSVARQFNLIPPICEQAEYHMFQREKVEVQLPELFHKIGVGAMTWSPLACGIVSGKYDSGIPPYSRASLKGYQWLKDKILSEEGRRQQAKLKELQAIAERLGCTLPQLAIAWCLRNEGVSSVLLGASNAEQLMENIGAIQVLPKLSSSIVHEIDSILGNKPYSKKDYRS
Sequence of Muscarinic acetylcholine receptor M4 (Homo sapiens) (P08173 whole entry, looked up): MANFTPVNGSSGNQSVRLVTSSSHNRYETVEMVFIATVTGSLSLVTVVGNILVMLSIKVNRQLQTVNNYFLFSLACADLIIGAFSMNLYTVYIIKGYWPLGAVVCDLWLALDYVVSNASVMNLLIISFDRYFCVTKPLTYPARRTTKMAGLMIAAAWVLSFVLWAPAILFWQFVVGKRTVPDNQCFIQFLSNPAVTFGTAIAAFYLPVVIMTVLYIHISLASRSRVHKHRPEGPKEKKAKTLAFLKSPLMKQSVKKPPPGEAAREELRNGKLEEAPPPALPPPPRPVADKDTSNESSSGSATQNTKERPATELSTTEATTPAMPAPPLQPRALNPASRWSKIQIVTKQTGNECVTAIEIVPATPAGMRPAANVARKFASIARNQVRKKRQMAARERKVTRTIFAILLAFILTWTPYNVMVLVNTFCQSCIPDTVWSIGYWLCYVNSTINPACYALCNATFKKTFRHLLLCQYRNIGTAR

As for `O=c1c2ccccc2c(C=Nc2ccc(Cl)cn2)c(O)n1-c1cc(Cl)ccc1N1CCOCC1`, the cell count in assay [1] was determined as 164. For the same compound, the inhibition in assay [1] was 14.4% (inactive); in assay [3], -0.8% (inactive); in assay [7], 7.35% (inactive); in assay [8] it was -5.13% (inactive). Also, in assay [2], the inhibition of aggregation was -6.2% (inactive). Besides, the nuclei count in assay [2] came to 83.8%; in assay [3], 90.3%. The results for the fluorescence slope in assay [4] and in assay [6] were -0.551 (inactive) and 0.00995 (inactive), respectively. Also, the NADPH fluorescence slope in assay [5] is -6e-05 (inactive).
Regarding `O=C(Cc1ccc(S(=O)(=O)N2CCCC2)s1)Nc1nc2c(s1)CCCC2`, the cell count in assay [1] came to 577. The inhibition in assay [1] was 22.2% (inactive); in assay [3], 18.1% (inactive); in assay [7] it was -11% (inactive); in assay [8], -53.9% (inactive). In addition, the inhibition of aggregation in assay [2] is 25.3% (inactive). For the same compound, the nuclei count is 94.3% in assay [2] and 71.4% in assay [3]. Also, the fluorescence slope in assay [4] is -0.574 (inactive); in assay [6], 0.00565 (inactive). Besides, the NADPH fluorescence slope in assay [5] is -5.6e-05 (inactive).
Turning to `CCS(=O)(=O)N1CCC(C(=O)NC2CCCCC2)CC1`, the cell count in assay [1] came to 572. In addition, the inhibition was 4.5% (inactive) in assay [1], 15.2% (inactive) in assay [3], 10% (inactive) in assay [7] and 16% (inactive) in assay [8]. Besides, the inhibition of aggregation in assay [2] was 7.8% (inactive). The nuclei count is 110% in assay [2] and 118% in assay [3]. The fluorescence slope in assay [4] was -0.483 (inactive); in assay [6], 0.00287 (inactive). Besides, the NADPH fluorescence slope in assay [5] is -0.000241 (inactive).
For `COc1ccc(-c2noc(-c3cc(Cl)ccc3Cl)n2)cc1OC`, the cell count in assay [1] amounted to 686. Also, the inhibition was -10.5% (inactive) in assay [1], 14.6% (inactive) in assay [3], 0.153% (inactive) in assay [7] and -15.5% (inactive) in assay [8]. For the same compound, the inhibition of aggregation in assay [2] was -10.9% (inactive). The figures for the nuclei count in assay [2] and in assay [3] were 104% and 86.8%, respectively. The figures for the fluorescence slope in assay [4] and in assay [6] were -0.526 (inactive) and 0.00828 (inactive), respectively. Moreover, the NADPH fluorescence slope in assay [5] is -2.2e-05 (inactive).
`CCNc1nc(OC)nc(Oc2ccc(=O)n(-c3ccccc3)n2)n1`: the cell count in assay [1] is 769. For the same compound, the inhibition in assay [1] was 6.8% (inactive); in assay [3], -86.7% (inactive); in assay [7] it was 16.1% (inactive); in assay [8], 22% (inactive). In assay [2], the inhibition of aggregation is 8.6% (inactive). In addition, the nuclei count in assay [2] was 106%; in assay [3], 124%. For the same compound, the fluorescence slope was -0.261 (inactive) in assay [4] and 0.00602 (inactive) in assay [6]. In addition, in assay [5], the NADPH fluorescence slope was -3e-05 (inactive).
For `COc1ccccc1C(=O)Nc1c2c(nn1-c1cccc(C)c1C)CS(=O)(=O)C2`, in assay [1], the cell count was determined as 335. The inhibition in assay [1] was -6.6% (inactive); in assay [3], -51.3% (inactive); in assay [7] it was 14.2% (inactive); in assay [8] it was 19.1% (inactive). Further, the inhibition of aggregation in assay [2] is -7% (inactive). Besides, the nuclei count in assay [2] was 79.5%; in assay [3] it was 106%. The fluorescence slope is -0.492 (inactive) in assay [4] and 0.00519 (inactive) in assay [6]. For the same compound, the NADPH fluorescence slope in assay [5] was -4.5e-06 (inactive).
In the case of `COc1ccccc1OC(=O)c1ccc(SC)cc1OC`, the cell count in assay [1] is 384. The inhibition in assay [1] was -15.2% (inactive); in assay [3], 7.8% (inactive); in assay [7], -1.26% (inactive); in assay [8], 2.42% (inactive). For the same compound, the inhibition of aggregation in assay [2] was 6.6% (inactive). For the same compound, the values for the nuclei count in assay [2] and in assay [3] were 99.3% and 116%, respectively. In addition, the values for the fluorescence slope in assay [4] and in assay [6] were -0.57 (inactive) and 0.00466 (inactive), respectively. Moreover, in assay [5], the NADPH fluorescence slope was -2.8e-05 (inactive).
`CCCOc1cc(C)c(S(=O)(=O)N2CCN(C)CC2)cc1C`: in assay [1], the cell count worked out at 443. Moreover, the inhibition in assay [1] is 10.6% (inactive); in assay [3], -11.9% (inactive); in assay [7], 7.65% (inactive); in assay [8], 10.4% (inactive). Further, the inhibition of aggregation in assay [2] is 12.8% (inactive). The nuclei count turned out to be 100% in assay [2] and 96.1% in assay [3]. In addition, the fluorescence slope is -0.57 (inactive) in assay [4] and 0.00349 (inactive) in assay [6]. Further, the NADPH fluorescence slope in assay [5] is -3.7e-05 (inactive).
Consider `O=S(=O)(NCCSc1ccccc1)c1cccs1`, for which the cell count in assay [1] was 652. Further, the inhibition was -6.3% (inactive) in assay [1], -12.2% (inactive) in assay [3], 5.83% (inactive) in assay [7] and 11.1% (inactive) in assay [8]. In addition, the inhibition of aggregation in assay [2] is -14.5% (inactive). In addition, the nuclei count in assay [2] turned out to be 103%; in assay [3], 104%. The fluorescence slope in assay [4] was -0.208 (inactive); in assay [6], 0.00557 (inactive). For the same compound, the NADPH fluorescence slope in assay [5] is -2e-05 (inactive).
Regarding `CCSc1ncc(C#N)c(=O)[nH]1`, in assay [1], the cell count is 381. Besides, the inhibition is 3.5% (inactive) in assay [1], -53.9% (inactive) in assay [3], 2.6% (inactive) in assay [7] and 6.42% (inactive) in assay [8]. Moreover, in assay [2], the inhibition of aggregation is -21.7% (inactive). In addition, the results for the nuclei count in assay [2] and in assay [3] were 89.7% and 102%, respectively. The fluorescence slope is -0.517 (inactive) in assay [4] and 0.00385 (inactive) in assay [6]. In assay [5], the NADPH fluorescence slope is -0.000177 (inactive).
Regarding `Cc1ccc(-c2nn(C)c(=O)c3ccccc23)cc1S(=O)(=O)N1CCOCC1`, the cell count in assay [1] is 595. Moreover, the inhibition in assay [1] was -10.5% (inactive); in assay [3] it was -64.2% (inactive); in assay [7], 8.97% (inactive); in assay [8], 30.3% (inactive). Also, the inhibition of aggregation in assay [2] was -24.4% (inactive). The nuclei count in assay [2] is 101%; in assay [3], 102%. In addition, the fluorescence slope in assay [4] is -0.511 (inactive); in assay [6], 0.0045 (inactive). For the same compound, the NADPH fluorescence slope in assay [5] was -2.7e-05 (inactive).
`Cc1cnnc2c1-c1nonc1CC2`: in assay [1], the cell count is 347. The inhibition is 2% (inactive) in assay [1], 5.6% (inactive) in assay [3], 17.8% (inactive) in assay [7] and 14.6% (inactive) in assay [8]. The inhibition of aggregation in assay [2] was -17.8% (inactive). Moreover, the nuclei count in assay [2] is 109%; in assay [3] it was 116%. In addition, the fluorescence slope was -0.529 (inactive) in assay [4] and 0.00506 (inactive) in assay [6]. In assay [5], the NADPH fluorescence slope was 3.9e-05 (inactive).
As for `O=C(CCC(=O)N1CCN(S(=O)(=O)c2ccccc2)CC1)c1cccs1`, the cell count in assay [1] came out at 633. The inhibition in assay [1] is -1.3% (inactive); in assay [3] it was -176% (inactive); in assay [7] it was -5.43% (inactive); in assay [8], -3.56% (inactive). For the same compound, the inhibition of aggregation in assay [2] is -22.1% (inactive). The nuclei count in assay [2] turned out to be 102%; in assay [3] it was 153%. Besides, the values for the fluorescence slope in assay [4] and in assay [6] were -0.568 (inactive) and 0.00592 (inactive), respectively. Further, the NADPH fluorescence slope in assay [5] is -7e-05 (inactive).
With `O=C(CC1CCCCC1)NCc1ccccn1`, in assay [1], the cell count is 595. The inhibition was 4.1% (inactive) in assay [1], -42.2% (inactive) in assay [3], 11.5% (inactive) in assay [7] and 12.6% (inactive) in assay [8]. Also, the inhibition of aggregation in assay [2] is 11.3% (inactive). Besides, the nuclei count came out at 94.6% in assay [2] and 116% in assay [3]. In addition, the fluorescence slope was -0.462 (inactive) in assay [4] and 0.00493 (inactive) in assay [6]. Also, the NADPH fluorescence slope in assay [5] is -5.1e-05 (inactive).
